Laboratory results from article PMC7453568 (ACS Central Science, 2020).
“Also recorded” adds a separate entry of the source.

Columns and labels:
pErk = test: Erk signaling; format: cell-based, human; details: for pErk: MIA PaCa-2 and NCI-H23 cells, 6 and 24 h
In short: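 Human KRAS^G12C cancer cells were treated for 24 h over a degrader dose range (NCI-H2030, heterozygous NCI-H23). Separately, MIA PaCa-2 and NCI-H23 received degrader or parent covalent inhibitor for 6 and 24 h, and time courses used 2.5 μM degrader. pErk and total Erk were immunoblotted and quantified against DMSO-treated cells. Lysates came from independent wells harvested the same day. Time-course data: mean ± SD, two biological replicates.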

KRAS^G13D = KRAS^G13D (Homo sapiens, UniProt P01116, G13D); test: KRAS engagement/degradation in HCT 116 cells; format: cell-based; details: HCT 116 cells (heterozygous KRAS^G13D), up to 10 μM
KRAS^G12C [1] = biological target: T1, KRAS^G12C (Homo sapiens, UniProt P01116, G12C); test: KRAS^G12C degradation, total KRAS levels by immunoblotting; format: cell-based
KRAS^G12C [2] = biological target: T1, KRAS^G12C; test: KRAS^G12C engagement, band shift of PROTAC-conjugated KRAS on immunoblot; format: cell-based; details: 2.5 μM
In short: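 KRAS was immunoblotted from independent wells harvested the same day. Engagement was the intensity of the higher-molecular-weight, PROTAC-modified band relative to unbound KRAS in DMSO samples. Mean ± SD, two biological replicates.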

NCI-H2030 cells = test: Cell viability assay; format: cell-based, human; details: homozygous NCI-H2030 cells, MTS, 72 h
NCI-H23 cells = test: Cell viability assay; format: cell-based, human; details: heterozygous NCI-H23 cells, MTS, 72 h
[3] = MIA PaCa-2, NCI-H23 and SW1573 cells, 2.5 μM, 6-72 h time course
[4] = NCI-H2030 cells, 2.5 μM, 24 h time course

Compound: C=C(F)C(=O)N1CCN(c2nc(OC[C@@H]3CCCN3CCCOCCC(=O)N[C@H](C(=O)N3C[C@H](O)C[C@H]3C(=O)NCc3ccc(-c4scnc4C)cc3)C(C)(C)C)nc3c2CCN(c2cccc4cccc(Cl)c24)C3)C[C@@H]1CC#N [LC-2]
- pErk (pErk; 2.5 μM): suppressed
- pErk signaling, dose response (pErk; NCI-H23 cells, 24 h): dose-dependent decrease
- pErk signaling, dose response (pErk; NCI-H2030 cells, 24 h): dose-dependent decrease
- pErk levels versus DMSO-treated cells (pErk; SW1573 cells, 2.5 μM, 24 h): significantly lower
- total Erk versus DMSO (pErk; SW1573 cells, 2.5 μM, all time points): increased
- phosphorylated Erk (pErk; SW1573 cells, 2.5 μM, between 1 and 4 h): inhibited
- pErk levels (pErk; SW1573 cells, 2.5 μM, between 8 and 24 h): rebounded
- engagement or degradation of KRAS^G13D (KRAS^G13D): No engagement or degradation
- Dmax (KRAS^G12C [1]; MIA PaCa-2, MIA PaCa-2 cells, KRAS^G12C +/+, 24 h): ~75%
- duration of KRAS degradation (KRAS^G12C [1]; [3]): sustained up to 72 h
- time to maximal KRAS degradation (KRAS^G12C [1]; [3]): ≤ 24 h
- Dmax (KRAS^G12C [1]; NCI-H23, NCI-H23 cells, KRAS^G12C +/−, 24 h): ~90%
- KRAS degradation (KRAS^G12C [1]; NCI-H23 cells (heterozygous)): > 50%
- KRAS degradation with neddylation inhibition (KRAS^G12C [1]; NCI-H23 cells, 2.5 μM LC-2, 24 h): rescues; also recorded: rescued KRAS degradation
- KRAS^G12C level rebound (KRAS^G12C [1]; NCI-H23 cells, 2.5 μM, 72 h time course): began to rebound at 72 h
- Dmax (KRAS^G12C [1]; NCI-H358, NCI-H358 cells, KRAS^G12C +/−, 24 h): ~40%
- Dmax (KRAS^G12C [1]; NCI-H2030, NCI-H2030 cells, KRAS^G12C +/+, 24 h): ~75%
- KRAS^G12C levels with neddylation inhibitor MLN4924 (KRAS^G12C [1]; NCI-H2030 cells, 1 μM MLN4924, 2.5 μM LC-2, 4 h): rescued KRAS^G12C levels
- KRAS^G12C levels with proteasome inhibitor epoxomicin (KRAS^G12C [1]; NCI-H2030 cells, 1 μM epoxomicin, 2.5 μM LC-2, 4 h): rescued KRAS^G12C levels
- KRAS^G12C degradation (KRAS^G12C [1]; NCI-H2030 cells, 2.5 μM, 4 h): ~65%
- persistence of maximal degradation (KRAS^G12C [1]; [4]): persisted up to 24 h; also recorded: maintained up to 24 h
- time to maximum degradation (KRAS^G12C [1]; [4]): ≤ 8 h
- lowest concentration inducing maximal degradation of endogenous KRAS^G12C (KRAS^G12C [1]; NCI-H2030 cells, 24 h): 2.5 µM
- KRAS levels, dose response (KRAS^G12C [1]; NCI-H2030 cells, 24 h, increasing concentrations): degrades KRAS^G12C in a dose-dependent manner
- Dmax (KRAS^G12C [1]; SW1573, SW1573 cells, KRAS^G12C +/+, 24 h): ~90%
- time to maximal degradation (KRAS^G12C [1]; SW1573 cells, 2.5 μM, 24 h time course): 12 h
- time at which KRAS^G12C binding/engagement is seen (KRAS^G12C [2]; NCI-H2030 cells): ≤ 1 h
- time at which KRAS engagement is seen (KRAS^G12C [2]; SW1573 cells): ≤ 1 h

Compound: C=C(F)C(=O)N1CCN(c2nc(OC[C@@H]3CCCN3C)nc3c2CCN(c2cccc4cccc(Cl)c24)C3)C[C@@H]1CC#N [MRTX849]
- pErk (pErk; 0.10 μM): suppressed
- cell viability (antiproliferative potency) (NCI-H2030 cells): more antiproliferative
- cell viability (antiproliferative potency) (NCI-H23 cells): more antiproliferative
